Assay type: in vitro ADME, bovine
Conditions: healthy explants; 24 h absorption, 7-day desorption in 10x PBS
Method in brief: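 After 24 h uptake of 30 µM 5-FAM-labelled peptide at 37 °C, bovine cartilage disks were desorbed in 1x or 10x PBS with protease inhibitors for up to 7 days. The bath was changed daily and desorbed peptide was read by plate reader. % retention is moles remaining in tissue after desorption divided by moles taken up at 24 h. Mean ± SD, n=6–8 explants, ≥4 animals.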

For (ARRRAARA)4 [CPC +16], the “% CPC desorbed in 10x PBS over 7 days” value was “about 40%”.

Reference: paper PMC6551323 (Acta biomaterialia, 2018)
